According to ChEMBL document CHEMBL4033760, “Discovery of a Series of Indazole TRPA1 Antagonists” (ACS Med Chem Lett, 2017):
Converted amounts (≈) assume the structure as drawn. The source made the active and inactive calls. The rule behind the calls is not given here.

What was measured:
[1] = biological target: T1, Transient receptor potential cation channel subfamily A member 1 (Homo sapiens, UniProt O75762); assay: Inhibition of full length human TRPA1 at a holding potential of 15 mV measured after 1 min by PatchXpress electrophysiology assay
How it was run: (§1)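 Medium-throughput PatchXpress electrophysiology on HEK293-T-rex cells expressing TRPA1 (human line; selected compounds also run in a rat TRPA1 line).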

[2] = biological target: T2, Transient receptor potential cation channel subfamily A member 1 (Rattus norvegicus, UniProt Q6RI86); assay: Inhibition of full length rat TRPA1 at a holding potential of 15 mV measured after 1 min by PatchXpress electrophysiology assay; how it was run: as §1
[3] = Inhibition of full length opossum TRPA1 at a holding potential of 15 mV measured after 1 min by PatchXpress electrophysiology assay; parameters: species or system Monodelphis domestica
[4] = Inhibition of full length opossum TRPA1 hS5 chimera at a holding potential of 15 mV measured after 1 min by PatchXpress electrophysiology assay; parameters: species or system Monodelphis domestica
[5] = biological target: T1, Transient receptor potential cation channel subfamily A member 1; assay: Inhibition of full length human TRPA1 oS5 chimera at a holding potential of 15 mV measured after 1 min by PatchXpress electrophysiology assay
[6] = Intrinsic clearance in human liver microsomes; assay type: ADME, microsome; details: read-out: CLH
[7] = Intrinsic clearance in rat liver microsomes; assay type: ADME, microsome; details: read-out: CLH
MDR1 [8] = assay: Permeability across basolateral to apical side in RRCK cells expressing MDR1; assay type: ADME, cell-based, Canis lupus familiaris, MDCKII-LE; details: dog, MDCK-MDR1; read-out: permeability
MDR1 [9] = assay: Permeability across apical to basolateral side in RRCK cells expressing MDR1; assay type: ADME, cell-based, Canis lupus familiaris, MDCKII-LE; details: dog, MDCK-MDR1; read-out: permeability
[10] = Aqueous solubility of the compound by kinetic miniaturized shakeflask method; assay type: physicochemical; details: buffer
How it was run: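 Kinetic miniaturized shake-flask method, starting from a DMSO stock solution.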

[11] = biological target: T1, Transient receptor potential cation channel subfamily A member 1; assay: Antagonist activity at human TRPA1 by calcium flux based FLIPR assay
How it was run: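 High-throughput antagonist-mode FLIPR Ca2+ imaging screen of the internal library in 384-well format; hits confirmed by single-rig electrophysiology.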

[12] = biological target: Sodium channel protein type 5 subunit alpha (Homo sapiens, UniProt Q14524); assay: Inhibition of Nav1.5 (unknown origin)
[13] = biological target: Sodium channel protein type 9 subunit alpha (Homo sapiens, UniProt Q15858); assay: Inhibition of Nav1.7 (unknown origin)
[14] = biological target: Transient receptor potential cation channel subfamily V member 1 (Homo sapiens, UniProt Q8NER1); assay: Inhibition of TRPV1 (unknown origin)
[15] = biological target: T2, Transient receptor potential cation channel subfamily A member 1; assay: Inhibition of rat TRPA1 at a holding potential of 15 mV measured after 1 min by whole-cell manual patch clamp electrophysiology assay
Rattus norvegicus [16] = assay: Suppression of cinnamaldehyde-induced flare response in Sprague-Dawley rat at 50 mg/ml administered topically measured after 60 mins by recording blood flow for 30 mins by laser Doppler sonography method; assay type: functional
How it was run: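 Compound formulated in vehicle, applied topically to rat skin at 50 mg/mL and left for a set time. Then 20% v/v cinnamaldehyde in the same vehicle is applied at that site, and local blood flow is measured by laser Doppler sonography. Free plasma concentrations are also determined.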

[17] = Permeability in Sprague-Dawley rat skin; assay type: ADME, Zone of skin; details: read-out: permeability (converted)
How it was run: (§2)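 Skin flux study after topical administration. Skin permeability is given in cm/h, and compound concentrations are measured separately in the epidermal and dermal layers, expressed as μg/g.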

[18] = Drug level in Sprague-Dawley rat skin epidermal layer; assay type: ADME, Skin epidermis; details: in vivo; how it was run: as §2
[19] = Drug level in Sprague-Dawley rat skin dermal layer; assay type: ADME, Dermis; details: in vivo; how it was run: as §2
[20] = Unbound fraction in Sprague-Dawley rat plasma
[21] = biological target: Transient receptor potential cation channel subfamily A member 1 (Rattus norvegicus) (UniProt Q6RI86); details: 1 uM
[22] = biological target: Voltage-gated potassium channel, KQT; KCNQ2(Kv7.2)/KCNQ3(Kv7.3) (Homo sapiens, UniProt O43525+O43526); assay: Activation of KCNQ2/3 (unknown origin); assay type: protein-complex assay
[23] = biological target: T3, Potassium voltage-gated channel subfamily KQT member 1 (Homo sapiens, UniProt P51787); assay: Inhibition of KCNQ1 (unknown origin)
T3 sequence (P51787 whole entry): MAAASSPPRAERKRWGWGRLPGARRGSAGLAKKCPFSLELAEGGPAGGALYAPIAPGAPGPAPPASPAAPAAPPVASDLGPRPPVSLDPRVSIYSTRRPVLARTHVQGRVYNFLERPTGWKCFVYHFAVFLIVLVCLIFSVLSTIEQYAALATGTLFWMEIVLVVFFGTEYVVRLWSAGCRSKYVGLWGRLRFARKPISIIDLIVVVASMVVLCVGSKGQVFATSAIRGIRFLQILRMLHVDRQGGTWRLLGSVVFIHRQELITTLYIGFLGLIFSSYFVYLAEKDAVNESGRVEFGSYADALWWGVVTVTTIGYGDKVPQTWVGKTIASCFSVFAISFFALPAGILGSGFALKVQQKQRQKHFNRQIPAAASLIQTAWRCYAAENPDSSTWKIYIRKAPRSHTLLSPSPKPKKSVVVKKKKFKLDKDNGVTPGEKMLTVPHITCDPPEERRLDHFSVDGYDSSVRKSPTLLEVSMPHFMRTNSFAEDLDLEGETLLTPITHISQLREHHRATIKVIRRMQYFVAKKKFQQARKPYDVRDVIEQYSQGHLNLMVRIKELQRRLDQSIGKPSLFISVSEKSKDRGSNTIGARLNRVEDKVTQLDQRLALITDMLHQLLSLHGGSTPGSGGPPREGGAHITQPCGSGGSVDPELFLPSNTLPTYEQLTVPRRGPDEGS

[24] = biological target: Voltage-gated inwardly rectifying potassium channel KCNH2 (Homo sapiens, UniProt Q12809)
Rattus norvegicus [25] = assay: Anti-inflammatory activity in po dosed Sprague-Dawley rat assessed as reduction in flinching dosed 2 hrs prior to subcutaneous administration of AITC in right hand paw measured for 30 mins; assay type: functional
How it was run: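 Oral dosing in rats; AITC then given subcutaneously into the right hind paw. Paw flinching is scored, and the minimum effective dose is taken as the lowest dose giving a significant reduction.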

Rattus norvegicus [26] = assay: Suppression of cinnamaldehyde-induced flare response in Sprague-Dawley rat at 10 to 100 mg/kg administered systemically measured after 75 mins by recording blood flow for 30 mins by laser Doppler sonography method; assay type: functional, organism-based
How it was run: (§3)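 Rats dosed orally at 10, 30 and 100 mg/kg, with mean systemic concentrations measured. Flare is induced by cinnamaldehyde and blood flow read by laser Doppler sonography, compared against vehicle and a TRPV1 antagonist given as a mechanistic comparator.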

Blood = assay: Drug level in Sprague-Dawley rat blood at 10 to 100 mg/kg, po; assay type: ADME, organism-based; details: in vivo, read-out: Drug uptake; how it was run: as §3
MDCKII-LE = assay: Permeability in RRCK cells expressing MDR1; details: dog

Sequence of Transient receptor potential cation channel subfamily V member 1 (Q8NER1 whole entry): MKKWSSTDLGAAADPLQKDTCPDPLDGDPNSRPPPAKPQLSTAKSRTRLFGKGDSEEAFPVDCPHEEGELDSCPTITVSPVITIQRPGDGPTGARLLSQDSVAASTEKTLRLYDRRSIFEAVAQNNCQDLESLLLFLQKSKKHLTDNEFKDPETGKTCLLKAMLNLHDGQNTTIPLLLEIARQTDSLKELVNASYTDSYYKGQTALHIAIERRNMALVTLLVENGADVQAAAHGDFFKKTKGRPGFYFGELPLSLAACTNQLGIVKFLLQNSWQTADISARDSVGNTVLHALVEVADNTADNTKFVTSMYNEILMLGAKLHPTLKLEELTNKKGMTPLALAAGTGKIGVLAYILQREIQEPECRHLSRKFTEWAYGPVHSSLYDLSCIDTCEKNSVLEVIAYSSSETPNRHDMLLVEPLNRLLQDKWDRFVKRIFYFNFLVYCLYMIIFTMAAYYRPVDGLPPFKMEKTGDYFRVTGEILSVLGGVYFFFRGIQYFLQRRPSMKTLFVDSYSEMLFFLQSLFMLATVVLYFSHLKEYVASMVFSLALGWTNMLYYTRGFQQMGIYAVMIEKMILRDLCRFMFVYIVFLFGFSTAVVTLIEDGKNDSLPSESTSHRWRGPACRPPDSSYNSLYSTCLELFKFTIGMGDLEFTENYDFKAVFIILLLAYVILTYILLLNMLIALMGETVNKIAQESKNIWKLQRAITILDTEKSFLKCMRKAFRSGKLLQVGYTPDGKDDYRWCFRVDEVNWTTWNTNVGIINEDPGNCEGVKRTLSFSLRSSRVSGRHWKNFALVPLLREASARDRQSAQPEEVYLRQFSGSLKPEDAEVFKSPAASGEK
T1 sequence (O75762 whole entry): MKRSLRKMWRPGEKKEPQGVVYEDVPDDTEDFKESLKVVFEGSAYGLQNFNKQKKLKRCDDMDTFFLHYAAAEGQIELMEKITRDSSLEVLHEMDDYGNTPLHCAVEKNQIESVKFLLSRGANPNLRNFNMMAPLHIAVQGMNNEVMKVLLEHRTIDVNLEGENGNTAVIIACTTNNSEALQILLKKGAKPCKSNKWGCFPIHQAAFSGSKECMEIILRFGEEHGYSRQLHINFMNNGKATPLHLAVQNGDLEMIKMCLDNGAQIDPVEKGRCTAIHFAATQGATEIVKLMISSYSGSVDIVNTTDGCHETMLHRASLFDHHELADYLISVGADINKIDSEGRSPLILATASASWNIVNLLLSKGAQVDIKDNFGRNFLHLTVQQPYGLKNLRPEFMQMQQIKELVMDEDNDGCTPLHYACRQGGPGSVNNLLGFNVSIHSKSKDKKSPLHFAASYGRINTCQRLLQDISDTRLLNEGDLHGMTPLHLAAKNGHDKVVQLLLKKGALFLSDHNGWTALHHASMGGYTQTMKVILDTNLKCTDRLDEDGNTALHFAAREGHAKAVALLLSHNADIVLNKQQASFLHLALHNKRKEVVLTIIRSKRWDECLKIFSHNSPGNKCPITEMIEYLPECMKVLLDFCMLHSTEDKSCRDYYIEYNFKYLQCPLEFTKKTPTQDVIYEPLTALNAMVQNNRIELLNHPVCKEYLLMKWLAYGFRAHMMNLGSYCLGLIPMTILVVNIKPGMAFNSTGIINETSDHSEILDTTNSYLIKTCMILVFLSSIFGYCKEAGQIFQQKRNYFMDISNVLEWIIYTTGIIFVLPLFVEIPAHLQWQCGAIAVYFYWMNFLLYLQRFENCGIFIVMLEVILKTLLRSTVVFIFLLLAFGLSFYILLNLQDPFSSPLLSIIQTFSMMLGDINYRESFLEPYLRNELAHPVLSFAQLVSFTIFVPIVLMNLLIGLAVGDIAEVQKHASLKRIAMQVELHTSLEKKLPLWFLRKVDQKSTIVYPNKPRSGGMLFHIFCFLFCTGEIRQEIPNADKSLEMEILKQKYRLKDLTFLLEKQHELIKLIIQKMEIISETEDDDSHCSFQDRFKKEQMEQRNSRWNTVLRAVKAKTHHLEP
T2 sequence (Q6RI86 whole entry): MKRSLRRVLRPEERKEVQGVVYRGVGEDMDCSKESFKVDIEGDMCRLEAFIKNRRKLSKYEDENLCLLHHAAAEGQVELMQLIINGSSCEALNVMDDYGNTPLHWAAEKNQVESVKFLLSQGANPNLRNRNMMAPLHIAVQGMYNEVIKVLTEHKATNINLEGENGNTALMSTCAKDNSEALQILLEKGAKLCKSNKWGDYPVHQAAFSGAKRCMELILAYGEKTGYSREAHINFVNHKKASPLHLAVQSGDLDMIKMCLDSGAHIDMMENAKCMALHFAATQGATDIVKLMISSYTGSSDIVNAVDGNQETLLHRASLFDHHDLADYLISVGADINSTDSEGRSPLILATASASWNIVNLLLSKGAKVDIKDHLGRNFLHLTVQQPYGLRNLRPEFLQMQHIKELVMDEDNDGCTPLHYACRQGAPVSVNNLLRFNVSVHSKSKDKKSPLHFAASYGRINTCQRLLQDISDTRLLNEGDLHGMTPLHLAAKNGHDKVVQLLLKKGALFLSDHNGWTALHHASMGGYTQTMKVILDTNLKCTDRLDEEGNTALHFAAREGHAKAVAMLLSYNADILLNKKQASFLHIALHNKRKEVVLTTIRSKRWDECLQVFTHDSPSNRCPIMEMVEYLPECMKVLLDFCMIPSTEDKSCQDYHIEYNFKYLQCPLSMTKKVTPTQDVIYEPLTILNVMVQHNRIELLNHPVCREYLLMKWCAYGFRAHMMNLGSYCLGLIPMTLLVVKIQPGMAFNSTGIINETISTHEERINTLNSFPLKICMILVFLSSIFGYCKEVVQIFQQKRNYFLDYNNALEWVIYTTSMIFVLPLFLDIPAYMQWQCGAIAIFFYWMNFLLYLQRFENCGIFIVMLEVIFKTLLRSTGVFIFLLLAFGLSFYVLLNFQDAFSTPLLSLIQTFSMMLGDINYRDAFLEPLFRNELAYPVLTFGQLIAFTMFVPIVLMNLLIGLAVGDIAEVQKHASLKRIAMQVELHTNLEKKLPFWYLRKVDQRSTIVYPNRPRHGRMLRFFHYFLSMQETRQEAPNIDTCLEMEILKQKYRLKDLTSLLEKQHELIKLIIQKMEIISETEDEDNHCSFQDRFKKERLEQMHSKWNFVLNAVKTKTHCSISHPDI
Sequence of Sodium channel protein type 5 subunit alpha (Q14524 whole entry): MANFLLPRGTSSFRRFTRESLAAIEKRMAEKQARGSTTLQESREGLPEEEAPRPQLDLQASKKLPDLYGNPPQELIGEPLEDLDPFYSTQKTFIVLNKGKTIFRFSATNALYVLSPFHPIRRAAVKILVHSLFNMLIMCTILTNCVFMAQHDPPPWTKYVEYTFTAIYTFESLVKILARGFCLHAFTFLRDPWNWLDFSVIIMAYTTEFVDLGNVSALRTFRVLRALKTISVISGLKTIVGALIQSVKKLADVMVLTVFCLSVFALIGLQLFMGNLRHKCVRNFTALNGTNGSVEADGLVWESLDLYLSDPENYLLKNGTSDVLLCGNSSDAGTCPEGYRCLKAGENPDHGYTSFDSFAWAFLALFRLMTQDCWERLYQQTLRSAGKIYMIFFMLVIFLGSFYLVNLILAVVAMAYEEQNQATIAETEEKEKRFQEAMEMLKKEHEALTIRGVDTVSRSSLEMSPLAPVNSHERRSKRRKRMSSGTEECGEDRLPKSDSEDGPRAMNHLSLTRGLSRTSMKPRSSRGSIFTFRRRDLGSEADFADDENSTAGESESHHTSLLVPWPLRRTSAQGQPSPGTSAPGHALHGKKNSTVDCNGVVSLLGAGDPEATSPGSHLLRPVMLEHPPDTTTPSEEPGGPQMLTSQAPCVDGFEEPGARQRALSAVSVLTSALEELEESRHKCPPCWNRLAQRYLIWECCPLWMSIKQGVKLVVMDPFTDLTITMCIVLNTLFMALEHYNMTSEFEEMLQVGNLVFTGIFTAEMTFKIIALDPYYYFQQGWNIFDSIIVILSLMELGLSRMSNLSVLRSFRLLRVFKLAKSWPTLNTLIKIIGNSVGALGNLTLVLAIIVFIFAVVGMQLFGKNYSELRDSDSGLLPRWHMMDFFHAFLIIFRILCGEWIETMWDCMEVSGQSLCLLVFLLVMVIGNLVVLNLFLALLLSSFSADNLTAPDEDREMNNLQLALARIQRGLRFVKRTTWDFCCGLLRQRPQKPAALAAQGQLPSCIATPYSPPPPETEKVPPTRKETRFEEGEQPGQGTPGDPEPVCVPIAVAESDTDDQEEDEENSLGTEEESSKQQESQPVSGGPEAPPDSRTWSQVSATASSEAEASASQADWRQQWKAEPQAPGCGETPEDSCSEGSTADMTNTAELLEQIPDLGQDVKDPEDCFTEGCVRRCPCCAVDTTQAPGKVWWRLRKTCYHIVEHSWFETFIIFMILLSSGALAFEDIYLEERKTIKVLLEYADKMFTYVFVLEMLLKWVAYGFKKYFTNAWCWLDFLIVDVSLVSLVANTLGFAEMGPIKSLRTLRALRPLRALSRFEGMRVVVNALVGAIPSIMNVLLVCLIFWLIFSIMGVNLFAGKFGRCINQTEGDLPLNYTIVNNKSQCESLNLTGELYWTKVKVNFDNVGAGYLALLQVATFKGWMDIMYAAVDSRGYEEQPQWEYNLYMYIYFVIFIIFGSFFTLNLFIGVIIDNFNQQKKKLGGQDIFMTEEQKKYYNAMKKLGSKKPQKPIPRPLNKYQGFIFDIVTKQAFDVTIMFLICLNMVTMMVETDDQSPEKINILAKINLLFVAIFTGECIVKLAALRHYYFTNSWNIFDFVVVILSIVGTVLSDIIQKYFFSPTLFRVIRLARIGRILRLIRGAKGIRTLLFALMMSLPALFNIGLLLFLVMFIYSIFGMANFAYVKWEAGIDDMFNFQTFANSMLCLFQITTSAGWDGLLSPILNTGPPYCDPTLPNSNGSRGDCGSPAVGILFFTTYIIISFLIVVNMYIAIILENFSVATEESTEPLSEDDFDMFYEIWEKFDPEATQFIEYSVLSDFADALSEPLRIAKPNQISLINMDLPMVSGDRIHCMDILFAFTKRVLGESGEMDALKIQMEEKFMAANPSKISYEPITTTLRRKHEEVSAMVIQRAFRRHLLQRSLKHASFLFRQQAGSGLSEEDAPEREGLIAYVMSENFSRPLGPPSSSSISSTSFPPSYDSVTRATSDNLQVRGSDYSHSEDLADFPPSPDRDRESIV
Sequence of Transient receptor potential cation channel subfamily A member 1 (Rattus norvegicus) (Q6RI86 whole entry): as the sequence (Q6RI86 whole entry) above

IC50 [1] [nM] | IC50 [2] [nM] | SMILES | also measured
2540 | 813 | Fc1ccc(Nc2n[nH]c3cc(OC(F)(F)F)cnc23)nc1 | –
> 10000 | – | FC(F)(F)c1ccc2c(Nc3ccc(C(F)(F)F)nc3)n[nH]c2c1 | –
748 | 116 | Fc1ccc2[nH]c(-c3n[nH]c4cc(OC(F)(F)F)ccc34)cc2c1 | –
1180 | 271 | N#Cc1ccc(-c2n[nH]c3cc(OC(F)(F)F)ccc23)cn1 | –
20 | 11 | Fc1ccc(Nc2n[nH]c3cc(OC(F)(F)F)cnc23)cc1F | IC50 [3]: > 30000 nM; IC50 [4]: 132 nM; IC50 [5]: 16000 nM; microsomal CLint [6]: 73 µL/min/mg; microsomal CLint [7]: 99 µL/min/mg; Papp B→A (MDR1 [8]): 7 ×10⁻⁶ cm/s; Papp A→B (MDR1 [9]): 2 ×10⁻⁶ cm/s; solubility kinetic [10]: 1.6 µg/mL (≈ 4.85 µM); IC50 [11]: 330 nM; IC50 [12]: 18200 nM; IC50 [13]: 8700 nM; IC50 [14]: > 30000 nM; IC50 [15]: 11 nM; Activity (Rattus norvegicus [16]): Active; Papp [17]: 0.00333 ×10⁻⁶ cm/s; Drug uptake [18]: 304 µg/g; Drug uptake [19]: 20 µg/g; Drug uptake(free) [20]: 7 to 59 nM
> 10000 | – | CN(c1ccc(Cl)nc1)c1nn(C)c2cc(C(F)(F)F)ccc12 | –
2100 | 329 | Fc1ccc(-c2n[nH]c3cc(C(F)(F)F)ccc23)cc1F | –
> 10000 | – | CN(c1ccc(Cl)nc1)c1n[nH]c2cc(C(F)(F)F)ccc12 | –
131 | < 100 | Fc1ccc(Nc2n[nH]c3cc(OC(F)(F)F)ccc23)cc1F | inhibition [21]: 96%
42 | 9 | FC(F)(F)c1ccc2c(Nc3ccc(Cl)cc3)n[nH]c2c1 | –
550 | – | FC(F)(F)c1ccc2c(Nc3ccc(Cl)nc3)n[nH]c2c1 | EC50 [22]: 37 nM; IC50 [23]: 2600 nM; IC50 [11]: 2500 nM; IC50 [12]: 8520 nM; IC50 [14]: > 30000 nM; IC50 [24]: > 100000 nM
11700 | – | Clc1ccc(Nc2n[nH]c3ccccc23)cc1 | –
38 | 23 | Fc1ccc(Nc2n[nH]c3cc(C(F)(F)F)cnc23)cc1F | –
450 | 255 | Fc1ccc(-c2n[nH]c3cc(C(F)(F)F)cnc23)cc1F | –
> 10000 | – | Cn1nc(Nc2ccc(Cl)nc2)c2ccc(C(F)(F)F)cc21 | –
53 | 9 | Fc1ccc(Nc2n[nH]c3cc(C(F)(F)F)ccc23)cc1F | –
645 | – | Fc1ccc(Nc2n[nH]c3cc(C(F)(F)F)ncc23)cc1F | –
91 | 8 | Fc1ccc2[nH]c(-c3n[nH]c4cc(OC(F)(F)F)cnc34)cc2c1 | –
3700 | – | Fc1ccc(Nc2n[nH]c3cc(-c4ccc(F)c(F)c4)ccc23)cc1F | –
111 | 49 | Fc1ccc(Nc2n[nH]c3cc(Cl)ccc23)cc1F | –
4630 | 1850 | Fc1ccc(-c2n[nH]c3cc(NC4CCN(CC5CC5)CC4)cnc23)cc1 | –
686 | 246 | N#Cc1ccc(-c2n[nH]c3cc(OC(F)(F)F)ccc23)cc1 | EC50 [22]: > 30000 nM; IC50 [23]: > 3000 nM; microsomal CLint [6]: < 8 µL/min/mg; microsomal CLint [7]: 58 µL/min/mg; Papp B→A (MDR1 [8]): 8 ×10⁻⁶ cm/s; Papp A→B (MDR1 [9]): 4 ×10⁻⁶ cm/s; solubility kinetic [10]: 4.8 µg/mL (≈ 15.8 µM); IC50 [11]: > 10000 nM; IC50 [12]: 17300 nM; IC50 [13]: 17700 nM; IC50 [14]: > 30000 nM; IC50 [15]: 195 nM; Activity (Rattus norvegicus [25]): Dose-dependent effect; minimal effective dose (Rattus norvegicus [25]; read-out: MED): 100 mg/kg; Activity (Rattus norvegicus [26]): Active; concentration (Blood): 11 to 52 nM; IC50 [24]: > 30000 nM; Papp (MDCKII-LE): < 0.1 ×10⁻⁶ cm/s
2670 | 453 | COCCNC(=O)c1ccc2c(-c3ccc(C#N)cc3)n[nH]c2c1 | –
74 | 80 | N#Cc1ccc(-c2n[nH]c3cc(OC(F)(F)F)ccc23)s1 | –
257 | 216 | Fc1ccc(-c2n[nH]c3cc(OC(F)(F)F)cnc23)cc1 | –
134 | 128 | Fc1ccc(-c2n[nH]c3cc(OC(F)(F)F)cnc23)cc1F | –
1200 | – | Fc1ccc(Nc2n[nH]c3cc(-c4ccccc4OC(F)(F)F)ccc23)cc1F | –
